Laboratory results from ChEMBL document CHEMBL4229397, “N-(7-Cyano-6-(4-fluoro-3-(2-(3-(trifluoromethyl)phenyl)acetamido)phenoxy)benzo[d]thiazol-2-yl)cyclopropanecarboxamide (TAK632) Promotes Inhibition of BRAF through the Induction of Inhibited Dimers” (J Med Chem, 2018).
Active and inactive are the calls of the source. No cut-off for these calls is given here.

Columns and labels:
[1] = target: Serine/threonine-protein kinase B-raf (Homo sapiens, UniProt P15056, V600E); test: Inhibition of N-terminal 6x-His-tagged BRAF V600E mutant (unknown origin) expressed in baculovirus infected Sf9 insect cells co-expressing mouse p50cdc37 using C-terminal His-tagged/N-terminal GST-tagged full length human MEK1 as substrate after 1 hr by ELISA
Chain of Serine/threonine-protein kinase B-raf (Homo sapiens, UniProt P15056, V600E) (P15056 2-766 V600E limits assumed): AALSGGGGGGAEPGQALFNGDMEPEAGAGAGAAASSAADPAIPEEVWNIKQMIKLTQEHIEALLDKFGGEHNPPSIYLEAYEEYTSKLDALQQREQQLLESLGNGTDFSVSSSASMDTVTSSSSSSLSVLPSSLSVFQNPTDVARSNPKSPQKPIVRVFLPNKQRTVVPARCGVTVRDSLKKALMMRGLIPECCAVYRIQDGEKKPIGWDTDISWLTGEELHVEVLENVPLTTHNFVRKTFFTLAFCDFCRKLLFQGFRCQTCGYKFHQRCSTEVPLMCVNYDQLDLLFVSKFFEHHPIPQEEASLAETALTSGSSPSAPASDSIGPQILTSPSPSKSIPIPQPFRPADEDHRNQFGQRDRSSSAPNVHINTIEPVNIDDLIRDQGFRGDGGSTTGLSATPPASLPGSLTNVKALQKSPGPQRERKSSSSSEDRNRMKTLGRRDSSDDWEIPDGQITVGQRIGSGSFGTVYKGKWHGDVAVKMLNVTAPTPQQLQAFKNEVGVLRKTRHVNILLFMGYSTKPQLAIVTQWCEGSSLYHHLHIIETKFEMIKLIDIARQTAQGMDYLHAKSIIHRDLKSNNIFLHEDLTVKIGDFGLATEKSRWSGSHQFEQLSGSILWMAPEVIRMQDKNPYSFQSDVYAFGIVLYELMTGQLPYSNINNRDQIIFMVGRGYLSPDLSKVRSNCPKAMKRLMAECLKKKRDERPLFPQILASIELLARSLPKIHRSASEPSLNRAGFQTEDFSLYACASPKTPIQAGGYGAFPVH
Summary of the method: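 ELISA: GST-MEK1 bound to glutathione-coated plate 1 h, room temperature. Insect-cell His-BRAF V600E (1:1000 dilution) preincubated with inhibitor 1 h, room temperature, then reacted with 100 μM ATP in 50 mM HEPES pH 7.0, 200 mM NaCl, 20 mM MgCl2, 30 min, 37 °C. Anti-pMEK S217/S221, HRP secondary, chemiluminescence. Duplicate or triplicate, min–max normalized, log(inhibitor)-response IC50.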

[2] = target: T1, Serine/threonine-protein kinase B-raf (Homo sapiens, UniProt P15056); test: Inhibition of N-terminal 6x-His-tagged BRAF kinase domain (unknown origin) expressed in baculovirus infected Sf9 insect cells co-expressing mouse p50cdc37 using C-terminal His-tagged/N-terminal GST-tagged full length human MEK1 as substrate after 1 hr by ELISA
T1 sequence (P15056 whole entry, the tested form may be a part): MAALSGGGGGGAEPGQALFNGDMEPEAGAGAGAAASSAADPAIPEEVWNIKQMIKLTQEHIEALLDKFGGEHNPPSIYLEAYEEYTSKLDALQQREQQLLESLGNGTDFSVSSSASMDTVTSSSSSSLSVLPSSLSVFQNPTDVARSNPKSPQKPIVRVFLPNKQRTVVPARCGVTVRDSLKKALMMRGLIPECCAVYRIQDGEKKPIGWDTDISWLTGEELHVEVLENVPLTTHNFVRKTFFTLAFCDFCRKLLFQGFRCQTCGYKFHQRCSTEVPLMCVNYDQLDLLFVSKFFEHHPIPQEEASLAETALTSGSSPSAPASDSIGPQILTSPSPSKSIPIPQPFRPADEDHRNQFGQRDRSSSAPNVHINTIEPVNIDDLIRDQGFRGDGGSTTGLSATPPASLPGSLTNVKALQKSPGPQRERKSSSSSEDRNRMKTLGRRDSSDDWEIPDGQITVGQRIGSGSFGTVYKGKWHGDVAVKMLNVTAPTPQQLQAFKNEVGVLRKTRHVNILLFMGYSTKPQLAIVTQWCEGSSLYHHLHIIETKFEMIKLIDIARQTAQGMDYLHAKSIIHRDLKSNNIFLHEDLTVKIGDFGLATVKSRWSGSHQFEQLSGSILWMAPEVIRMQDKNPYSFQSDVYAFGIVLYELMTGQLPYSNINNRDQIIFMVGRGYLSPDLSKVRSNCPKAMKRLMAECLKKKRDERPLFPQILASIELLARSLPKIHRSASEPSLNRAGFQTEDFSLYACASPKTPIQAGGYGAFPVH
Summary of the method: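 His-tagged BRAF kinase domain (residues 442–724, WT or V600E) was preincubated with inhibitor 1 h at room temperature in 50 mM HEPES pH 7.0, 50 mM NaCl. It was then added to GST-MEK1 bound on glutathione plates, with 100 μM ATP final in 50 mM HEPES pH 7.0, 200 mM NaCl, 20 mM MgCl2, for 30 min at 37 °C. Phospho-MEK (S217/S221) was read by chemiluminescent ELISA. Curves run in duplicate/triplicate, min–max normalized, IC50 from log(inhibitor)–response fit.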

[3] = target: T1, Serine/threonine-protein kinase B-raf; test: Induction of N-terminal 6x-His-tagged BRAF (unknown origin) dimer formation expressed in baculovirus infected Sf9 insect cells co-expressing mouse p50cdc37 at 200 uM measured after trypsin digestion for 30 mins by coomassie blue staining-based SDS-PAGE method
[4] = target: T1, Serine/threonine-protein kinase B-raf; test: Induction of N-terminal 6x-His-tagged BRAF (unknown origin) dimer formation expressed in baculovirus infected Sf9 insect cells co-expressing mouse p50cdc37 assessed as melting temperature at 125 uM by differential scanning calorimetric method
[5] = target: T1, Serine/threonine-protein kinase B-raf; test: Induction of N-terminal 6x-His-tagged BRAF (unknown origin) dimer formation expressed in baculovirus infected Sf9 insect cells co-expressing mouse p50cdc37 at 15 uM by sedimentation velocity method
[6] = test system: Serine/threonine-protein kinase B-raf (Homo sapiens), P15056 [V600E]; test: Induction of N-terminal 6x-His-tagged BRAF V600E mutant (unknown origin) dimer formation expressed in baculovirus infected Sf9 insect cells co-expressing mouse p50cdc37 at 10 uM by sedimentation velocity method
Chain of Serine/threonine-protein kinase B-raf (Homo sapiens), P15056 [V600E] (P15056 whole entry V600E): as the sequence (P15056 whole entry, the tested form may be a part) above, with V600E counted along it

[7] = test system: Serine/threonine-protein kinase B-raf (Homo sapiens), P15056 [V600E]; test: Induction of N-terminal 6x-His-tagged BRAF V600E mutant (unknown origin) dimer formation expressed in baculovirus infected Sf9 insect cells co-expressing mouse p50cdc37 at 20 uM by sedimentation velocity method
[8] = target: T1, Serine/threonine-protein kinase B-raf; test: Induction of N-terminal 6x-His-tagged BRAF (unknown origin) dimer formation expressed in baculovirus infected Sf9 insect cells co-expressing mouse p50cdc37 assessed as melting temperature at 75 uM by differential scanning calorimetric method (reference value: 37.84 degC)
[9] = target: T1, Serine/threonine-protein kinase B-raf; test: Induction of N-terminal 6x-His-tagged BRAF (unknown origin) dimer formation expressed in baculovirus infected Sf9 insect cells co-expressing mouse p50cdc37 assessed as melting temperature at 250 uM by differential scanning calorimetric method (reference value: 37.84 degC)

Row | SMILES | IC50 [1] [nM] | IC50 [2] [nM] | Activity [3] | Tm [4] [°C] | Activity [5] | Activity [6] | Activity [7] | Tm [8] [°C] | Tm [9] [°C]
1 | N#Cc1c(Oc2ccc(F)c(NC(=O)Cc3cccc(C(F)(F)F)c3)c2)ccc2nc(NC(=O)COCCOCCOCCOCC(=O)Nc3nc4ccc(Oc5ccc(F)c(NC(=O)Cc6cccc(C(F)(F)F)c6)c5)c(C#N)c4s3)sc12 | 168 | 616 | – | – | – | – | – | – | –
2 | N#Cc1c(Oc2ccc(F)c(NC(=O)Cc3cccc(C(F)(F)F)c3)c2)ccc2nc(NC(=O)COCC(=O)Nc3nc4ccc(Oc5ccc(F)c(NC(=O)Cc6cccc(C(F)(F)F)c6)c5)c(C#N)c4s3)sc12 | 421 | 537 | – | – | – | – | – | – | –
3 | N#Cc1c(Oc2ccc(F)c(NC(=O)Cc3cccc(C(F)(F)F)c3)c2)ccc2nc(NC(=O)COCCOCCOCC(=O)Nc3nccs3)sc12 | – | 20.3 | Active | 63.3 | – | – | – | – | –
4 | N#Cc1c(Oc2ccc(F)c(NC(=O)Cc3cccc(C(F)(F)F)c3)c2)ccc2nc(NC(=O)C3CC3)sc12 | 4.46 | 3.23 to 7.11 | Active | 68.7 | Active | Active | – | – | –
5 | N#Cc1c(Oc2ccc(F)c(NC(=O)Cc3cccc(C(F)(F)F)c3)c2)ccc2nc(NC(=O)COCCOCCOCCOCCOCCOCCOCC(=O)Nc3nc4ccc(Oc5ccc(F)c(NC(=O)Cc6cccc(C(F)(F)F)c6)c5)c(C#N)c4s3)sc12 | 352 | 732 | – | – | – | – | – | – | –
6 | CCCS(=O)(=O)Nc1ccc(F)c(C(=O)c2c[nH]c3ncc(-c4ccc(Cl)cc4)cc23)c1F | – | – | inactive | – | inactive | – | – | – | –
7 | N#Cc1c(Oc2ccc(F)c(NC(=O)Cc3cccc(C(F)(F)F)c3)c2)ccc2nc(NC(=O)COCCOCCOCCOCCOCC(=O)Nc3nc4ccc(Oc5ccc(F)c(NC(=O)Cc6cccc(C(F)(F)F)c6)c5)c(C#N)c4s3)sc12 | 73.8 | 85.5 to 90.2 | – | – | – | – | inactive | – | –
8 | COCCOCC(=O)Nc1nc2ccc(Oc3ccc(F)c(NC(=O)Cc4cccc(C(F)(F)F)c4)c3)c(C#N)c2s1 | – | 5.75 | – | – | – | – | – | – | –
9 | N#Cc1c(Oc2ccc(F)c(NC(=O)Cc3cccc(C(F)(F)F)c3)c2)ccc2nc(NC(=O)COCCOCCOCC(=O)Nc3nc4ccc(Oc5ccc(F)c(NC(=O)Cc6cccc(C(F)(F)F)c6)c5)c(C#N)c4s3)sc12 | 73.9 | 87.2 to 132 | inactive | 38.7 to 59.6 | inactive | inactive | inactive | 38.4 to 58.6 | 40.1 to 62.6
